The data set can be described thus: Toxicity liver stage against HepG2, at 10uM. It is filed as cell-based. Further details: test concentration 10 uM, cell line HepG2-A16-CD81EGFP. To be noted: human, HepG2-A16-CD81EGFP cells; read-out: INHIBITION
In outline: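 Uninfected HepG2-A16-CD81EGFP cells, 3 × 10^3 per well, 1536-well, plated on prespotted compound at 10 μM final, parasite-free screening media added to match infected plates; puromycin 10 μM positive, DMSO 0.5% negative; run in parallel with 48 h PbLuc assay at 37 °C, 5% CO2; viability by CellTiter-Glo luminescence, normalized to controls.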
Regarding `CCC(C)N1C(=O)c2ccc(C(=O)NCCc3c[nH]cn3)cc2C1=O` (configuration not stated), the cytotoxicity at 10 µM is -8.64%.
For `COc1ccccc1CNC(=O)COc1c(C)n(C)ccc1=O` the value was -41.4%; for `COCCCNC(=O)Cc1cc(-c2ccc(Cl)cc2)on1`, -21.4%.
For the compound `CSc1ncccc1C(=O)NCCC(O)c1ccco1` (configuration not stated), the cytotoxicity at 10 µM is -2.93%.
For `O=C1CC(NS(=O)(=O)c2ccc(Br)cc2)CN1` (configuration not stated) the value was -0.154%.
Turning to `CC(C)NC(=O)C1CN(C(=O)Cc2ccccc2)CC12CCOCC2` (configuration not stated), the cytotoxicity at 10 µM is 5.31%.
`O=C(c1ccc(Cn2cc(Br)cn2)cc1)N1CCCC1`: the cytotoxicity at 10 µM is -7.86%.
For `c1cc2cc[nH]c2c(CC2CN(Cc3cscn3)C2)n1`, the cytotoxicity at 10 µM worked out at 13.8%.
For the compound `Cc1cc(N2CCCC(c3nncn3C3CC3)C2)ncn1` (configuration not stated), the cytotoxicity at 10 µM was -6.48%.
With `COc1cccc(C(CO)NC(=O)Cc2cccc(C)c2)c1` (configuration not stated), the cytotoxicity at 10 µM was 4.53%.
Take `O=S(=O)(NCCc1ccccc1F)N1CCOCC1`: the cytotoxicity at 10 µM was -1.7%.
With `c1cnn(C2CN(c3nc(-c4ccncc4)nc4c3CCC4)C2)c1`, the cytotoxicity at 10 µM was -43%.
As to `COCC1CN(c2ccc(Cl)cc2C#N)CCO1` (configuration not stated), the cytotoxicity at 10 µM came out at 11.1%.
Regarding `CCC(CCNCc1cnc(C2CCC2)s1)N1CCCC1=O` (configuration not stated), the cytotoxicity at 10 µM is -3.13%.
For `O=C(NCc1nc(C2CC2)no1)N1CCOC(c2cccc(F)c2)C1` (configuration not stated) the value was -44.6%; for `Cc1nn(C)c(Cl)c1C1CCCN1C(=O)c1ccc(N(C)C)nn1` (configuration not stated), -9.01%.
On to `COC(C(=O)N1CCN(Cc2noc(C)n2)CC1)c1ccccc1` (configuration not stated), for which the cytotoxicity at 10 µM was -1.8%.
For `CCCN(CCS(C)(=O)=O)C1CCc2ccccc2C1` (configuration not stated) the value was -5.08%.
In the case of `CN(Cc1cc(=O)c(O)co1)C1CCN(c2ccc(F)cc2)CC1`, the cytotoxicity at 10 µM was -3.73%.
Turning to `COc1cc(CNc2cc(-c3nncn3C)ccn2)cc(OC)c1OC`, the cytotoxicity at 10 µM is -3.78%.
For `Cc1ccc(S(=O)(=O)n2ccc(C(=O)NCC(F)(F)F)c2)cc1` the value was -4.78%.
Regarding `CC(C)c1nnc(NC(=O)CCc2cc(F)ccc2F)[nH]1`, the cytotoxicity at 10 µM is -16.9%.
For `CCc1ccsc1C(=O)N1CCS(=O)(=O)CC1`, the cytotoxicity at 10 µM came to 5.36%.
In the case of `CSc1[nH]c(=O)c(C(=O)N2CCCC2c2cccs2)cc1C#N` (configuration not stated), the cytotoxicity at 10 µM was -3.49%.
Consider `CCNc1nc(C(=O)N(C)Cc2nc(CC)no2)cs1`, for which the cytotoxicity at 10 µM was -6.56%.
As to `CCNC(=O)CNS(=O)(=O)c1cc(Br)ccc1F`, the cytotoxicity at 10 µM is -55.4%.
For `CC(C)NC(=O)CC(C)NCc1ccc(F)cc1Cl` (configuration not stated) the value was -40.7%; for `O=C(O)c1ccc(S(=O)(=O)Nc2ccccc2CC(F)(F)F)c(F)c1`, 6.02%.
For `COc1cccc(CN(C)C(=O)CN2CC(n3nc(C)cc3C)C2)c1` the value was -1.38%; for `Cc1noc(C)c1CN1CC[C@H](OCC2CC2)[C@@H](Cc2ccccc2)C1`, -65.8%; for `CCO[C@@H]1CCN(C(=O)c2cnc(C)cn2)[C@@H]1Cc1cnn(C)c1`, -72.7%.
Take `Cc1cc(CN2CC[C@H]3C(=O)N(c4cccnc4)CCO[C@H]3C2)no1`: the cytotoxicity at 10 µM was -66.8%.
For `CCCSc1ncc(-c2nccn2CCC(N)=O)cn1` the value was -10.4%.
With `CCC1CC(=O)NCc2nc3sc(C)cn3c21` (configuration not stated), the cytotoxicity at 10 µM is 5.27%.
For `COc1coc(CN2CCCC3(CCC(=O)N(C4CC4)C3)C2)cc1=O` (configuration not stated) the value was -39.9%.
For `Cc1ccc(-c2cn[nH]c2C2CCCN(c3cnccn3)C2)cc1` (configuration not stated) the value was 73.6%; for `CNc1nc(C(=O)NCC2CCOc3ccccc3C2)cs1` (configuration not stated), 2.53%; for `CN1[C@H](CO)C[C@H](CNCc2ccc(Cl)c(F)c2)[C@@H]1c1ccccc1F`, -8.39%.
For the compound `COc1ccc(OC)c(C2CCN(C(=O)C3CCN(C(C)C)CC3)C2)c1` (configuration not stated), the cytotoxicity at 10 µM was -7.49%.
Turning to `CCOC(=O)CCNC(=O)N1CCOC(Cc2cccc(OC)c2)C1` (configuration not stated), the cytotoxicity at 10 µM was -1.13%.
As for `CC(NC(=O)c1ccc(=O)n(C)c1)c1ccccc1-n1cccn1` (configuration not stated), the cytotoxicity at 10 µM stood at 2.68%.
As for `CCNC(=O)C1CCN(c2cc(-c3ccccc3F)nc3ccnn23)C1` (configuration not stated), the cytotoxicity at 10 µM was found to be 4.31%.
With `OCCC1CN(c2ncnc3[nH]cnc23)CCN1Cc1cccs1` (configuration not stated), the cytotoxicity at 10 µM was determined as 12.8%.
For `CSc1nccc(N2CCC(NCCN3CCOCC3)CC2)n1` the value was -49.5%.
For the compound `CCN(Cc1ccncc1)c1cc(C2CCCNC2)nc(C)n1` (configuration not stated), the cytotoxicity at 10 µM is -5.21%.
Take `CNc1ncccc1CN1CCN2CCN(C)CC2C1` (configuration not stated): the cytotoxicity at 10 µM is -2.46%.
For `COc1nccnc1N1CCC(C(=O)O)(n2ccc(C(C)(C)C)n2)CC1` the value was -4.05%; for `CC1CCCN(CCCNC(=O)c2ccc(N(C)S(C)(=O)=O)cc2Cl)C1` (configuration not stated), -2.28%; for `COc1ccc(C(=O)N2CCOC3(CNCCOC3)C2)c(OC)n1` (configuration not stated), -8.2%.
For `O=C(Cn1c(=O)n(Cc2ccco2)c2ncccc21)NC1CCCCC1` the value was 4.73%; for `Cc1nccn1-c1cccc(C2CCCN(C(=O)c3cc[nH]n3)C2)n1` (configuration not stated), 0.481%.
On to `CCOCCN1CCN(Cc2nc(CC(C)C)no2)CC1`, for which the cytotoxicity at 10 µM was -13%.
For `Cc1nc(C2CCCN(C(=O)CCCn3cccn3)C2)no1` (configuration not stated), the cytotoxicity at 10 µM was -3.84%.
For `O=C(NCCc1ccc(Cl)s1)NCc1nnc2n1CCC2`, the cytotoxicity at 10 µM was -7.15%.
Regarding `CC(=O)N1CCCN(C(=O)NCc2ccccn2)CC1`, the cytotoxicity at 10 µM is -7.37%.
Turning to `COc1ccccc1N1CCC(CNCc2cccc(C#N)c2)C1` (configuration not stated), the cytotoxicity at 10 µM is -5.21%.
For the compound `CCN(CC)C(=O)CN(C)C1CCc2ccccc21` (configuration not stated), the cytotoxicity at 10 µM is -5.1%.
Regarding `c1cnn(CCNCc2nnc(C3CC3)o2)c1`, the cytotoxicity at 10 µM was -10.5%.
`COc1ccc(C2=CCN(C(=O)CN(C)Cc3ccoc3)CC2)cc1`: the cytotoxicity at 10 µM is -4.87%.
For `Cc1nc(C)n(CC2CCCN(CCc3ccccn3)C2)n1` (configuration not stated), the cytotoxicity at 10 µM is -1.59%.
`CC(C)COCC(NC(=O)c1cc[nH]n1)c1ccco1` (configuration not stated): the cytotoxicity at 10 µM is -4.72%.
Consider `CN1CCc2c(C#N)c(NCc3cccnc3)n3cnnc3c2C1`, for which the cytotoxicity at 10 µM is 11.2%.
As for `Cc1ccc(N2CC[C@H]3CO[C@H](CN(C)Cc4ccco4)[C@H]3C2)nn1`, the cytotoxicity at 10 µM stood at 8.35%.
As to `Cc1ccc(N2CCC3(CCCN(C(=O)c4cccnc4)C3)C2)nn1` (configuration not stated), the cytotoxicity at 10 µM turned out to be 2.21%.
`c1cncc(COCc2nnc3n2CCN(Cc2ccco2)C3)c1`: the cytotoxicity at 10 µM is -4.04%.
As to `CC(C)Nc1ncnc2c1CCN(C(=O)c1ccncc1F)CC2`, the cytotoxicity at 10 µM was 4.76%.
Turning to `c1cncc(N2CCOCC3(CN(Cc4cccs4)CCO3)C2)c1` (configuration not stated), the cytotoxicity at 10 µM was -79.7%.
For `CO[C@@H]1CCN(S(=O)(=O)c2cccnc2)[C@@H]2CN(CC3CC3)C[C@@H]21`, the cytotoxicity at 10 µM was -65.7%.
For `CN(Cc1cn2c(n1)CN(CC1CCOC1)CC2)Cc1ccco1` (configuration not stated) the value was -82.9%; for `c1ccc(OC2COC3(CCN(CC4CC4)CC3)C2)nc1` (configuration not stated), -75.2%.
For the compound `CN(C)CC(=O)N1CCC2(CC(=O)N(c3cccc(C#N)c3)C2)C1` (configuration not stated), the cytotoxicity at 10 µM worked out at 3.37%.
`O=C(C1CC=CC1)N1C[C@@H]2CN(Cc3ccsc3)CCO[C@@H]2C1`: the cytotoxicity at 10 µM is -87.4%.

Values taken from ChEMBL document CHEMBL4513216, “Probing the Open Global Health Chemical Diversity Library for Multistage-Active Starting Points for Next-Generation Antimalarials” (ACS Infect Dis, 2020).
